This is an account of results in ChEMBL document CHEMBL5108074 (J Med Chem, 2022).

Where only a bound is given, the exact number is not on record here.

Data set [1] in a line: Clearance in Sprague-Dawley rat assessed as liver blood flow at 1 mg/kg, iv measured upto 24 hrs by LC-MS analysis. The class given is ADME, organism-based. The conditions noted are these: in vivo. The essentials: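 Male Sprague-Dawley rats, two per route, single dose. IV: 1 mg/kg given as 1 mL/kg of a nominal 1 mg/mL formulation in vehicle. PO: 10 mg/kg given as 5 mL/kg of a 2 mg/mL formulation. PK parameters from noncompartmental analysis. Clearance expressed relative to rat liver blood flow of 80 mL/min/kg.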

In the next data set the target is Cytochrome P450 3A4 (Homo sapiens, UniProt P08684). Put plainly: Inhibition of CYP3A4 in human liver microsomes assessed as reduction in 6beta-hydroxymidazolam metabolite formation using midazolam as substrate incubated for 30 mins in presence of NADPH by LC-MS/MS analysis. The class given is ADME, Microsome.
Data set [2] in a line: Volume of distribution at steady state in Beagle dog at 1 mg/kg, po and 1 mg/kg, iv measured upto 24 hrs by LC-MS analysis. The format is ADME, organism-based, Canis lupus familiaris. To be noted: in vivo.
The next data set concerns the target Coagulation factor XI (Homo sapiens, UniProt P03951). Description: Inhibition of human factor 11a preincubated for 5 mins followed by substrate addition by fluorometer analysis. The essentials:
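Enzyme from the selectivity panel of serine proteases, typically purified from human plasma. The inhibitor was preincubated with the enzyme for 5 min before a protease-specific fluorogenic substrate was added. Substrate cleavage was followed kinetically. IC50 came from a four-parameter logistic fit to the normalized rate of fluorescence increase.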

The next data set addresses Cytochrome P450 2C9 (Homo sapiens, UniProt P11712). Put plainly: Inhibition of CYP2C9 in human liver microsomes assessed as reduction in 4 hydroxy-diclofenac metabolite formation incubated for 30 mins in presence of NADPH by LC-MS/MS analysis. The format is ADME, Microsome.
The nature of data set [3]: Thermodynamic solubility of the compound in FaSSGF at 100 mg/ml at pH 1.6 measured after 4 hrs. The conditions noted are these: pH 1.6, 4 h.
The next data set has as its target Tryptase (Homo sapiens, UniProt Q9BZJ3+Q15661+Q9NRR2). Description: Inhibition of human tryptase preincubated for 5 mins followed by substrate addition by fluorometer analysis. The format is protein assay. The essentials:
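Human proteases, typically purified from plasma, preincubated with compound for 5 min. A protease-specific fluorogenic substrate was then added and cleavage followed kinetically on a fluorometer. IC50 from a four-parameter logistic fit to the normalized rate of fluorescence increase.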

The nature of data set [4]: Clearance in Beagle dog blood at 1 mg/kg, iv measured upto 24 hrs by LC-MS analysis. The format is ADME, organism-based, Canis lupus familiaris. The conditions noted are these: whole blood.
The target of the next data set is Beta-secretase 1 (Homo sapiens, UniProt P56817). Description: Inhibition of human beta-secretase 1 preincubated for 5 mins followed by substrate addition by fluorometer analysis.
A short description of data set [5]: Thermodynamic solubility of the compound in FaSSIF at 1 mg/ml at pH 6.5 using crystalline form of sample measured after 4 hrs. The class given is physicochemical. To be noted: simulated gi fluid, pH 6.5, 4 h. The essentials:
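Compound (nominal 1 or 100 mg/mL as free base) added to biorelevant medium preheated to 37 °C: FaSSGF at pH 1.6 or FaSSIF at pH 6.5. Vortexed, then shaken 4 h at 37 °C (~500 rpm). Centrifuged at 15000g for 10 min at 37 °C. Supernatant diluted and quantified against calibration standards. Crystalline material used where stated.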

Data set [6] can be described thus: Metabolic stability in human liver microsomes assessed as intrinsic clearance per mg of protein measured upto 60 mins in presence of NADPH regenerating system by LC-MS/MS analysis. The class given is ADME, Microsome. To be noted: microsomes, 1 h.
In the next data set the target is Prothrombin (Homo sapiens, UniProt P00734). Put plainly: Inhibition of human thrombin preincubated for 5 mins followed by substrate addition by fluorometer analysis. The essentials: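 Each protease (commercial, typically purified from human plasma) was preincubated with inhibitor for 5 min, then a fluorogenic substrate specific to that enzyme was added. Cleavage was followed kinetically by fluorometry. IC50 came from a four-parameter logistic fit to the normalized rate of fluorescence increase.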

Cytochrome P450 3A4, sequence (P08684 whole entry): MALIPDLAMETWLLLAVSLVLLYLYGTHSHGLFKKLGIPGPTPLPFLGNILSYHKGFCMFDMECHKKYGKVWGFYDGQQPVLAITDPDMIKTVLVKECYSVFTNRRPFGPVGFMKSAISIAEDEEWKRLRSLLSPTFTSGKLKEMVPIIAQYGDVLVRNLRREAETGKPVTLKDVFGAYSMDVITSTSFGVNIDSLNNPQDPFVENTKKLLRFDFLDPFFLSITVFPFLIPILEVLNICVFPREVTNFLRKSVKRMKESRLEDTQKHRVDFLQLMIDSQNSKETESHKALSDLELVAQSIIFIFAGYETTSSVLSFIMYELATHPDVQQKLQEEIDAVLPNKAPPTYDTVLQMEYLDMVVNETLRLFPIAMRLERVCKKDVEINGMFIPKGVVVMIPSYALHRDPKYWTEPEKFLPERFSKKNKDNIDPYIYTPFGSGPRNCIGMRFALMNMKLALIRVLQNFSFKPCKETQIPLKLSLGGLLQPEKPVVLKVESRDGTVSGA
Coagulation factor XI, sequence (P03951 19-387 limits assumed): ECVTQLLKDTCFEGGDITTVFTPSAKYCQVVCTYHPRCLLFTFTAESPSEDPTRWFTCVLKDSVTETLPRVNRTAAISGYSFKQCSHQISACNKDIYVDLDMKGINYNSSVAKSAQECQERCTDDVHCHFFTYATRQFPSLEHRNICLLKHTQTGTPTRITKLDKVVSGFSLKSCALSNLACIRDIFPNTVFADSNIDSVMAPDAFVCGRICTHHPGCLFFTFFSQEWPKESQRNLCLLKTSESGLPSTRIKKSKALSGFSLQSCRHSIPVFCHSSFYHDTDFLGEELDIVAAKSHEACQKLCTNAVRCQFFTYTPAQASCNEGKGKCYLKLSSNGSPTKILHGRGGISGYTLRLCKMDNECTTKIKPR
Coagulation factor XI, sequence (P03951 388-625 limits assumed): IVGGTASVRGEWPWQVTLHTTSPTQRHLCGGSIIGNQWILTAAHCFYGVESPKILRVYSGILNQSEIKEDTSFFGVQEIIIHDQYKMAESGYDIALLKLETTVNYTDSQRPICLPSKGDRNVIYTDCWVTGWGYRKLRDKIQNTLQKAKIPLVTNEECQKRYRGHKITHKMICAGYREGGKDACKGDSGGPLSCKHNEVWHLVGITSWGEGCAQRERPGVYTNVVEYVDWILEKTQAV
Cytochrome P450 2C9, sequence (P11712 whole entry): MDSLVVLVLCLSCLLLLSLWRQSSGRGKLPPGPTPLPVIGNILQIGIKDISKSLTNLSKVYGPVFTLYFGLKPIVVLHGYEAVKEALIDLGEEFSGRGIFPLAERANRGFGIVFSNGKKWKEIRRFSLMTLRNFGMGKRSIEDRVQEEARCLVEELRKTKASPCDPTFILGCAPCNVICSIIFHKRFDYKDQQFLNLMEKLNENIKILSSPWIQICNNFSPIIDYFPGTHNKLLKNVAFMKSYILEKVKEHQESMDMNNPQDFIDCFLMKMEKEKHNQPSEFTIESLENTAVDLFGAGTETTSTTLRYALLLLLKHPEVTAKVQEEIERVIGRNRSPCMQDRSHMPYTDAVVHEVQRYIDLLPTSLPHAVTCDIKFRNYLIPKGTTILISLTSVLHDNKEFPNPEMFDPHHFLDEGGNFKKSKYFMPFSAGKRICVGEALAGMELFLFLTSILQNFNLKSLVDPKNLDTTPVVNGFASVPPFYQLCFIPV
Beta-secretase 1, sequence (P56817 whole entry): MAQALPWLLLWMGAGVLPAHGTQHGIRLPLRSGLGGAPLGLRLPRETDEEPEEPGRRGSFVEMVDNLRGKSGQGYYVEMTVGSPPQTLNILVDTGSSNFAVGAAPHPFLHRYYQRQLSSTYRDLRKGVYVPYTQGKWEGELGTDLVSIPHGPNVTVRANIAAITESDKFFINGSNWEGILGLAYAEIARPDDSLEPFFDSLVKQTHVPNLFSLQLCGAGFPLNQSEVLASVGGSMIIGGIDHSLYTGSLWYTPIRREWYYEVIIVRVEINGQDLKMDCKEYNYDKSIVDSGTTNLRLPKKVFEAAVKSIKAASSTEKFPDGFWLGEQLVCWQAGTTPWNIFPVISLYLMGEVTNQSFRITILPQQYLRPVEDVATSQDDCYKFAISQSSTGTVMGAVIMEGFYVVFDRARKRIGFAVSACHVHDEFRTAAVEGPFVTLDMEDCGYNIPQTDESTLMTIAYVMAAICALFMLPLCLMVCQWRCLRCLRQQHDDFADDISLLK

With `COCc1nn(Cc2ccc(Cn3ccccc3=O)cc2)cc1C(=O)NCc1nccc(OC)c1F` [SEBETRALSTAT], the LBF in [1] was determined as 26%. Also, the IC50 was greater than 25 µM on Cytochrome P450 3A4; greater than 40 µM against Coagulation factor XI; greater than 25 µM on Cytochrome P450 2C9; greater than 10 µM at Tryptase; greater than 10 µM at Beta-secretase 1; greater than 40 µM against Prothrombin. For the same compound, the Vdss in [2] amounted to 0.65 L/kg. Further, the Therm_solubility is 11000 µg/mL in data set [3] and 110 µg/mL in [5]. This compound also registered a clearance in [4] of 10.9 mL/min/kg. In addition, the microsomal intrinsic clearance in data set [6] stood at 14 µL/min.
